Here are results for 16 molecules from ChEMBL document CHEMBL1126879, “A new series of imidazolones: highly specific and potent nonpeptide AT1 angiotensin II receptor antagonists” (J Med Chem, 1993).

One assay is filed under the species Oryctolagus cuniculus. In words: Antagonistic activity through inhibition of A II induced contractions on rabbit aortic strips. It counts as functional. The settings on record: Aorta.
Assay [1] has as its target T1, Type-1 angiotensin II receptor B (Rattus norvegicus, UniProt P29089).
T1 sequence (P29089 whole entry): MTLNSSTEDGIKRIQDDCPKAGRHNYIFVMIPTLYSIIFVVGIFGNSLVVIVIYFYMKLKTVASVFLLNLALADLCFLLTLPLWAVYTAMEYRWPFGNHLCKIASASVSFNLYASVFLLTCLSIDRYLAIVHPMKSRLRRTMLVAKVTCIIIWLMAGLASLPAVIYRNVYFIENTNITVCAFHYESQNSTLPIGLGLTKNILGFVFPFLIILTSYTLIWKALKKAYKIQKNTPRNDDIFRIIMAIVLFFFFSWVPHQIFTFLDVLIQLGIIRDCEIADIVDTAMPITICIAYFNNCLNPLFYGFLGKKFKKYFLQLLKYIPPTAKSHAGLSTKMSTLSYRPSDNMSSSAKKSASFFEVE
Put plainly: Binding affinity for Angiotensin II receptor, type 1 measured by ability to displace [125I]- A II from its specific binding site in rat liver membrane. It counts as cell membranes. Summed up:
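Purified plasma membranes from male Sprague-Dawley rat liver, isolated on a sucrose gradient, 20–30 μg protein per assay. Filtered, then gamma counted. Nonspecific binding with 1 μM unlabeled AII. Triplicates; IC50 and Hill coefficient from Hill plots.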

On to `CCCCC1=NC2(CCN(Cc3ccccc3)CC2)C(=O)N1Cc1ccc(-c2ccccc2C(=O)O)cc1`, for which the 50% inhibitory concentration (IC50) (commonly the concentration that inhibits the measured activity by half) in the assay filed under Oryctolagus cuniculus is 420 nM; in assay [1], 110 nM. The matching figures for `CCCCC1=NC2(CCC2)C(=O)N1Cc1ccc(-c2ccccc2C(=O)O)cc1`: 42 nM and 38 nM. The corresponding values for `CCCCC1=NC2(Cc3ccccc3C2)C(=O)N1Cc1ccc(-c2ccccc2C(=O)O)cc1` are 240 nM and 60 nM.

Regarding `CCCCC1=NC2(CCN(C(=O)C(N)CC(=O)O)CC2)C(=O)N1Cc1ccc(-c2ccccc2C(=O)O)cc1` (stereo not given), the IC50 in assay [1] stood at 800 nM. Turning to `O=C(O)c1ccccc1-c1ccc(CN2C(=O)C3(CCCC3)N=C2Cc2ccccc2)cc1`, the figures for the 50% inhibitory concentration (IC50) (in the assay filed under Oryctolagus cuniculus; in assay [1]) were 3900 nM and 2500 nM, respectively. Turning to `CCCCC1=NC2(CCN(C(C)=O)CC2)C(=O)N1Cc1ccc(-c2ccccc2C(=O)O)cc1`, the IC50 in the assay filed under Oryctolagus cuniculus was 130 nM; in assay [1], 18 nM. The corresponding values for `CCCCC1=NC2(CCCCCCCCCC2)C(=O)N1Cc1ccc(-c2ccccc2C(=O)O)cc1` are 350 nM and 350 nM. The corresponding values for `CCCCC1=NC2(C(=O)N1Cc1ccc(-c3ccccc3C(=O)O)cc1)C1CC3CC(C1)CC2C3` (stereo not given) are 23 nM and 62 nM. In the case of `CCCCC1=NC(c2ccccc2)(c2ccccc2)C(=O)N1Cc1ccc(-c2ccccc2C(=O)O)cc1`, the IC50 in the assay listed under Oryctolagus cuniculus stood at 5400 nM; in assay [1], 3000 nM. The corresponding values for `CCCCC1=NC2(CCOCC2)C(=O)N1Cc1ccc(-c2ccccc2C(=O)O)cc1` are 200 nM and 47 nM. For the molecule `CCCCC1=NC2(CCCC2)C(=O)N1Cc1ccc(-c2ccccc2C(=O)OC)cc1`, the figures for the IC50 (in the assay filed under Oryctolagus cuniculus; in assay [1]) were over 10000 nM and 1800 nM, respectively. `CCCCC1=NC2(CCCC2)C(=S)N1Cc1ccc(-c2ccccc2C(=O)O)cc1`: the values for the IC50 (in the assay listed under Oryctolagus cuniculus; in assay [1]) were 52 nM and 80 nM, respectively.

Turning to `CCCCC1=NC2(CCCC2)C(=O)N1Cc1ccc(-c2ccccc2C#N)cc1`, the IC50 in the assay filed under Oryctolagus cuniculus is over 10000 nM; in assay [1] it was 440 nM. The matching figures for `CCCCC1=NC2(CCCC2)C(=O)N1Cc1ccc(-c2ccccc2-c2nnn[nH]2)cc1` [IRBESARTAN]: 4 nM and 1.3 nM. In turn, `CCCCc1nc(Cl)c(CO)n1Cc1ccc(-c2ccccc2-c2nnn[nH]2)cc1` [LOSARTAN] gave an IC50 in the assay filed under Oryctolagus cuniculus of 25 nM. In the case of `CNCC(=O)N[C@@H](CCCNC(=N)N)C(=O)N[C@H](C(=O)N[C@@H](Cc1ccc(O)cc1)C(=O)N[C@H](C(=O)N[C@@H](Cc1cnc[nH]1)C(=O)N1CCC[C@H]1C(=O)N[C@@H](C)C(=O)O)C(C)C)C(C)C` [SARALASIN], the half-maximal inhibitory concentration (IC50) in the assay listed under Oryctolagus cuniculus turned out to be 2.3 nM; in assay [1], 2.4 nM.
